Data reported in ChEMBL document CHEMBL1128461, “Synthesis, X-ray crystallography, and pharmacokinetics of novel azomethine prodrugs of (R)-alpha-methylhistamine: highly potent and selective histamine H3 receptor agonists” (J Med Chem, 1995).

Assays:
[1] = Conversion rate by hydrolysis of compound […] after 2 hr at a pH of 1.0; format: ADME, cell-free; conditions: pH 1; read-out: Conversion rate
Procedure, shortened: (§1)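 Prodrug from a 10 mM DMSO stock, diluted to 4 μM final in 0.4 N HClO4 and held at room temperature. Aliquots were taken at intervals. Free 1 was measured by RIA: p-benzoquinone derivatization for 30 min, then rabbit antiserum and 125I tracer. Hydrolysis % is the measured 1 as a percent of the level for complete hydrolysis.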

[2] = Conversion rate by hydrolysis of compound in plasma after 6 hr.; format: ADME, cell-free; conditions: read-out: Conversion rate
Procedure, shortened: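 Male Swiss mice (20–25 g) were given 24 μmol/kg prodrug orally in 1% methyl cellulose and decapitated at 0.5, 1, 3 or 6 h. Plasma HClO4 extracts were assayed by RIA for free 1, with total 1 measured after heating at 95 °C for 30 min. Value is AUCplasma(1)/[AUCplasma(1)+AUCplasma(prodrug)].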

[3] = Concentration of compound in Central nervous system; Not detectable; format: ADME, tissue-based
[4] = Conversion rate by hydrolysis of compound in plasma after 4 hr at a pH of 7.4; format: ADME, cell-free; conditions: pH 7.4, read-out: Conversion rate
[5] = Plasma concentration (AUC) was determined; Not detectable; format: ADME, cell-free
[6] = Conversion rate by hydrolysis of compound in plasma after 6 h; Not detectable; format: ADME, cell-free
[7] = Conversion rate by hydrolysis of compound […] after 2 hr at a pH of 1.0; Not detectable; format: ADME, cell-free; conditions: pH 1, 2 h; procedure, shortened: as §1
[8] = Conversion rate by hydrolysis of compound in plasma after 4 hr at a pH of 7.4; Not detectable; format: ADME, cell-free; conditions: pH 7.4, 4 h

| SMILES | metabolised at 2 h [1] [%] | metabolised at 6 h [2] [%] | concentration in CNS [3] | metabolised at 4 h [4] [%] | Conversion rate [7] | Conversion rate [8] | AUC [5] | Conversion rate [6] |
| --- | --- | --- | --- | --- | --- | --- | --- | --- |
| C[C@H](Cc1c[nH]cn1)/N=C(\c1ccc(F)cc1)c1cc(F)ccc1O | 63.8 | 45 | – | 33.8 | – | – | – | – |
| C[C@H](Cc1c[nH]cn1)/N=C(\c1ccc(F)cc1)c1cc(Cl)ccc1O | 67.1 | 40 | – | 26 | – | – | – | – |
| C[C@@H]1Cc2[nH]cnc2C(c2ccccc2O)N1 (some centres undefined) | 0.2 | – | Not detectable | – | – | – | Not detectable | Not detectable |
| C[C@H](Cc1c[nH]cn1)/N=C(\c1ccc(Cl)cc1)c1ccccc1O | 18.3 | 28 | – | – | – | – | – | – |
| C[C@H](Cc1c[nH]cn1)/N=C(\c1ccc(Cl)cc1)c1cc(Cl)ccc1O | 62.7 | 58 | – | 16.2 | – | – | – | – |
| C[C@H](Cc1c[nH]cn1)N=C(c1ccccc1O)c1ccccc1O | – | – | Not detectable | – | Not detectable | Not detectable | – | – |
| C[C@H](Cc1c[nH]cn1)/N=C(/c1cc(F)ccc1O)c1cccc2ccccc12 | 0.2 | 11 | Not detectable | 1.3 | – | – | – | – |
| C[C@H](Cc1c[nH]cn1)/N=C(\c1ccc(F)cc1)c1ccccc1O | 20.1 | 26 | – | – | – | – | – | – |

The next lines start with results.

| metabolised at 2 h [1] [%] | metabolised at 6 h [2] [%] | concentration in CNS [3] | metabolised at 4 h [4] [%] | Conversion rate [7] | Conversion rate [8] | SMILES | AUC [5] | Conversion rate [6] |
| --- | --- | --- | --- | --- | --- | --- | --- | --- |
| 14.1 | 14 | Not detectable | – | – | – | C[C@H](Cc1c[nH]cn1)/N=C(\c1ccccc1)c1ccccc1O | – | – |
| 11.9 | 29 | Not detectable | – | – | – | Cc1ccc(O)c(/C(=N/[C@H](C)Cc2c[nH]cn2)c2ccccc2)c1 | – | – |
| 3 | – | Not detectable | 6 | – | – | COc1ccc(/C(=N/[C@H](C)Cc2c[nH]cn2)c2ccccc2)c(O)c1 | Not detectable | – |
| 62 | 42 | – | 15.2 | – | – | C[C@H](Cc1c[nH]cn1)/N=C(\c1ccc(Cl)cc1)c1cc(F)ccc1O | – | – |
| 79.3 | 28 | – | 19.6 | – | – | C[C@H](Cc1c[nH]cn1)/N=C(\c1ccccc1)c1cc(F)cc(Cl)c1O | – | – |
| 46.9 | 33 | Not detectable | 23.2 | – | – | C[C@H](Cc1c[nH]cn1)/N=C(\c1ccccc1)c1cc(Cl)ccc1O | – | – |
| 34.6 | 31 | – | 16.6 | – | – | C[C@H](Cc1c[nH]cn1)/N=C(\c1ccccc1)c1cc(Br)ccc1O | – | – |
| 5.6 | 41 | Not detectable | 2.8 | – | – | Cc1cc(O)c(/C(=N/[C@H](C)Cc2c[nH]cn2)c2ccccc2)cc1Cl | – | – |
| 30 | 24 | – | 15.4 | – | – | C[C@H](Cc1c[nH]cn1)/N=C(\c1ccccc1)c1cc(F)ccc1O | – | – |
